Data reported in PMC2721324 (Bioorganic & medicinal chemistry letters, 2009).
Where two headings read alike, the source gives them in different places.

How the values were obtained:
human P2Y4 receptor [1] = biological target: T1, human P2Y4 receptor (Homo sapiens, UniProt P51582); conditions: cited from earlier work; for EC50: read-out: Reference comp. (X = OCH2) EC50, native riboside, NE = no effect at 10 μM
human P2Y2 receptor [2] = biological target: T2, human P2Y2 receptor (Homo sapiens, UniProt P41231); conditions: cited from earlier work; for EC50: read-out: Reference comp. (X = OCH2) EC50, native riboside, NE = no effect at 10 μM
T2 sequence (P41231 whole entry): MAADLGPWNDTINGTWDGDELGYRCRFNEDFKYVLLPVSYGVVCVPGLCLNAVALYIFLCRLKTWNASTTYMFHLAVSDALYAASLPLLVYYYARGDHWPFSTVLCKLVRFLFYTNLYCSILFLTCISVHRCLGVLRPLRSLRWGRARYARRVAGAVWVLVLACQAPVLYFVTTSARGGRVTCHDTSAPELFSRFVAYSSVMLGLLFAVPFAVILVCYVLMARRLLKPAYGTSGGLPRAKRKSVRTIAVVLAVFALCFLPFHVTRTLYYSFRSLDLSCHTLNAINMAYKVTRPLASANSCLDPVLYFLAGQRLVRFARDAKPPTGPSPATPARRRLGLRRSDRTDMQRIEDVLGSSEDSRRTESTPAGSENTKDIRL

human P2Y2 receptor [3] = biological target: T2, human P2Y2 receptor; type: cell-based; conditions: for agonist character (full or partial agonist): relative to UTP
Outline: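 PLC activation via Gq in 1321N1 human astrocytoma cells stably expressing recombinant human P2Y2 receptor. The parent cells lack a native nucleotide response. Concentration–effect curves were generated for each test compound, and the maximal response was expressed as a percentage of the UTP effect (UTP = 100%) to classify full or partial agonism.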

human P2Y4 receptor [4] = biological target: T1, human P2Y4 receptor; type: cell-based; conditions: stimulation of PLC, NE = no effect at 10 μM
Outline: (§1)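 Recombinant human P2Y4 or P2Y6 receptor, Gq-coupled, was stably expressed in 1321N1 human astrocytoma cells, which lack a native nucleotide response. Phospholipase C activation was measured over concentration–effect curves for each test compound. EC50 is the concentration giving 50% of the maximal effect, reported as mean ± standard error.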

human P2Y6 receptor [5] = biological target: T3, human P2Y6 receptor (Homo sapiens, UniProt Q15077); type: cell-based
T3 sequence (Q15077 whole entry): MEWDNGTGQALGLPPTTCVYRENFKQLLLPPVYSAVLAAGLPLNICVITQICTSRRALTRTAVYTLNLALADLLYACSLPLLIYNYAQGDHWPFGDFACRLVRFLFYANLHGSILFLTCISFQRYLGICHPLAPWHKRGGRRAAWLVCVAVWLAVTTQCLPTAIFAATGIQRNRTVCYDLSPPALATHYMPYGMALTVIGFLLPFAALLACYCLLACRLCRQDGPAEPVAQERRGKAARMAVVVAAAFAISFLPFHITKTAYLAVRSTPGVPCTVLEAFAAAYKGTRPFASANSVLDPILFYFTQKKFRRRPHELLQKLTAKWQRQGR
Outline: as §1

human P2Y6 receptor [6] = biological target: T3, human P2Y6 receptor; conditions: read-out: Reference comp. (X = OCH2) EC50, native riboside, NE = no effect at 10 μM; cited from earlier work

T1 sequence (P51582 whole entry): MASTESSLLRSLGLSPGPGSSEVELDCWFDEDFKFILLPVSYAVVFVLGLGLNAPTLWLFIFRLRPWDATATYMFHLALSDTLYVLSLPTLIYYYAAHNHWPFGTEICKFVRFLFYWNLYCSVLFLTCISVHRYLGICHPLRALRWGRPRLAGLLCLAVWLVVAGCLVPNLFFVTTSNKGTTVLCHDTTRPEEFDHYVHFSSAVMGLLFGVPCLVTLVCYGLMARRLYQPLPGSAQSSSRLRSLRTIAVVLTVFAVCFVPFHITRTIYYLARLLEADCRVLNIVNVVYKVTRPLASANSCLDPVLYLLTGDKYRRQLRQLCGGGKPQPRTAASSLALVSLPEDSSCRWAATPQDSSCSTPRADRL

| SMILES | EC50 (human P2Y2 receptor [2]) | agonist character (full or partial agonist) (human P2Y2 receptor [3]) | EC50 (human P2Y4 receptor [1]) | EC50 (human P2Y6 receptor [6]) | further results |
| --- | --- | --- | --- | --- | --- |
| Nc1ncnc2c1ncn2[C@@H]1O[C@H](COP(=O)(O)OP(=O)(O)OP(=O)(O)O)[C@@H](O)[C@H]1O [ATP] | 0.085 ± 0.012 µM | – | – | – | Reference comp. (X = OCH2) activity (human P2Y4 receptor [1]; native riboside): Antagonist[12] |
| O=c1ccn([C@@H]2O[C@H](/C=C/P(=O)(O)OP(=O)(O)OP(=O)(O)O)[C@@H](O)[C@H]2O)c(=O)[nH]1 [Compound 3, uridine 5′-(diphospho)-vinylphosphonate] | – | Full agonist activity | – | – | reduction of potency relative to ATP or UTP (human P2Y2 receptor [3]; range over compounds 1, 2 and 3): 16–176 fold |
| O=c1ccn([C@@H]2O[C@H](CP(=O)(O)OP(=O)(O)O)[C@@H](O)[C@H]2O)c(=O)[nH]1 [Compound 4, uridine 5′-phospho-phosphonate] | – | partial ag | – | – | EC50 (human P2Y4 receptor [4]): > 10 µM; agonist character (full or partial agonist) (human P2Y6 receptor [5]): full agonist; potency less than UDP (human P2Y6 receptor [5]): approximately 40 fold; maximal effect relative to that of UTP (human P2Y2 receptor [3]; effect of UTP = 100%): ≤ 50% |
| O=c1ccn([C@@H]2O[C@H](COP(=O)(O)OP(=O)(O)C[C@H]3O[C@@H](n4ccc(=O)[nH]c4=O)[C@H](O)[C@@H]3O)[C@@H](O)[C@H]2O)c(=O)[nH]1 [Compound 5, di-(uridine- phosphonate)] | – | – | – | – | EC50 (human P2Y4 receptor [4]): > 10 µM; EC50 (human P2Y6 receptor [5]; stimulation of PLC, mean ± standard error, NE = no effect at 10 μM): > 10 µM |
| O=c1ccn([C@@H]2O[C@H](CCP(=O)(O)O)[C@@H](O)[C@H]2O)c(=O)[nH]1 [Compound 7, uridine 5 ′-methylene-phosphonate] | – | partial ag | – | – | EC50 (human P2Y4 receptor [4]; listed as 5′-methylphosphonate equivalent of UMP): inactive |
| O=c1ccn([C@@H]2O[C@H](COP(=O)(O)OP(=O)(O)O)[C@@H](O)[C@H]2O)c(=O)[nH]1 [UDP] | > 10 µM | – | > 10 µM | 0.046 ± 0.02 µM | – |
| O=c1ccn([C@@H]2O[C@H](COP(=O)(O)O)[C@@H](O)[C@H]2O)c(=O)[nH]1 [UMP] | > 10 µM | – | > 10 µM | > 10 µM | Reference comp. (X = OCH2) EC50 (human P2Y2 receptor [2]; native riboside, NE = no effect at 10 μM): no effect |
| O=c1ccn([C@@H]2O[C@H](COP(=O)(O)OP(=O)(O)OP(=O)(O)O)[C@@H](O)[C@H]2O)c(=O)[nH]1 [UTP] | 0.049 ± 0.012 µM | – | 0.073 ± 0.02 µM | > 10 µM | – |
| O=c1ccn([C@@H]2O[C@H](COP(=O)(O)OP(=O)(O)OC[C@H]3O[C@@H](n4ccc(=O)[nH]c4=O)[C@H](O)[C@@H]3O)[C@@H](O)[C@H]2O)c(=O)[nH]1 [Up2U] | > 10 µM | – | > 10 µM | 1.26 ± 0.17 µM | – |
